Results: ChEMBL document CHEMBL3272012, “5-(Tetradecyloxy)-2-furancarboxylic acid and related hypolipidemic fatty acid-like alkyloxyarylcarboxylic acids” (J Med Chem, 1977)

Key:
Rattus norvegicus [1] = assay: Increase in cholesterol level in Wistar rat liver at 401 umol/kg/day administered through diet for 4 days; type: ADME, organism-based; conditions: in vivo, po, 96 h
Rattus norvegicus [2] = assay: Increase in liver weight in Wistar rat at 401 umol/kg/day administered through diet for 4 days; type: ADME, organism-based; conditions: in vivo, po, 96 h
In short: (§1)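 Male Wistar rats (170-190 g initial), groups of six, dosed via diet ad libitum for 4 or 10 days, daily dose from food consumption. Liver wet weight measured, expressed as g/100 g final body weight, compared with untreated controls run simultaneously.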

Rattus norvegicus [3] = assay: Hypolipidemic activity in Wistar rat assessed as reduction in plasma triglyceride level at 401 umol/kg/day administered through diet for 4 days; type: functional; conditions: 96 h
In short: (§2)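 Young male Wistar rats (initial weight 170-190 g), groups of six, fed compound mixed into Purina Lab Chow ad libitum for 4 or 10 days; daily dose calculated from food consumption and body weight. Bled by cardiac puncture; plasma cholesterol and triglycerides by automated procedures; percent reduction versus simultaneous untreated controls, Student's t test.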

Rattus norvegicus [4] = assay: Hypolipidemic activity in Wistar rat assessed as reduction in plasma cholesterol level at 401 umol/kg/day administered through diet for 4 days; type: functional; conditions: 96 h
In short: (§3)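 Young male Wistar rats, 170-190 g at start, in groups of six, given compound mixed into Purina Lab Chow ad libitum for 4 or 10 days as stated. Daily dose was calculated from food consumption and body weight. Plasma was taken by cardiac puncture at the end and cholesterol measured by automated procedure. Results are % reduction versus a concurrent untreated control group, with Student's t test.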

Rattus norvegicus [5] = assay: Hypolipidemic activity in Wistar rat assessed as reduction in plasma triglyceride level at 640 umol/kg/day administered through diet for 10 days; type: functional; conditions: 240 h
Rattus norvegicus [6] = assay: Increase in liver weight in Wistar rat at 640 umol/kg/day administered through diet for 10 days; type: ADME, organism-based; conditions: in vivo, po, 240 h
Rattus norvegicus [7] = assay: Hypolipidemic activity in Wistar rat assessed as reduction in plasma cholesterol level at 640 umol/kg/day administered through diet for 10 days; type: functional; conditions: 240 h; in short: as §2
Rattus norvegicus [8] = assay: Increase in cholesterol level in Wistar rat liver at 640 umol/kg/day administered through diet for 10 days; type: ADME, organism-based; conditions: in vivo, po, 240 h
Rattus norvegicus [9] = assay: Increase in cholesterol level in Wistar rat liver at 499 umol/kg/day administered through diet for 4 days; type: ADME, organism-based; conditions: in vivo, po, 96 h
Rattus norvegicus [10] = assay: Hypolipidemic activity in Wistar rat assessed as reduction in plasma cholesterol level at 499 umol/kg/day administered through diet for 4 days; type: functional; conditions: 96 h
In short: (§4)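 Young male Wistar rats, 170-190 g initial weight, groups of six, given compound mixed thoroughly into Purina Lab Chow ad libitum for 4 or 10 days as stated. Daily dose calculated from food consumption and body weight. Bled by cardiac puncture at end of treatment; plasma cholesterol measured by automated procedure. Expressed as percent reduction versus simultaneous untreated control group; Student's t test.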

Rattus norvegicus [11] = assay: Increase in liver weight in Wistar rat at 499 umol/kg/day administered through diet for 4 days; type: ADME, organism-based; conditions: in vivo, po, 96 h; in short: as §1
Rattus norvegicus [12] = assay: Hypolipidemic activity in Wistar rat assessed as reduction in plasma triglyceride level at 499 umol/kg/day administered through diet for 4 days; type: functional; conditions: 96 h; in short: as §2
Rattus norvegicus [13] = assay: Increase in liver weight in Wistar rat at 571 umol/kg/day administered through diet for 10 days; type: ADME, organism-based; conditions: in vivo, po, 240 h
Rattus norvegicus [14] = assay: Hypolipidemic activity in Wistar rat assessed as reduction in plasma cholesterol level at 571 umol/kg/day administered through diet for 10 days; type: functional; conditions: 240 h; in short: as §2
Rattus norvegicus [15] = assay: Increase in cholesterol level in Wistar rat liver at 571 umol/kg/day administered through diet for 10 days; type: ADME, organism-based; conditions: in vivo, po, 240 h
Rattus norvegicus [16] = assay: Hypolipidemic activity in Wistar rat assessed as reduction in plasma triglyceride level at 571 umol/kg/day administered through diet for 10 days; type: functional; conditions: 240 h
Rattus norvegicus [17] = assay: Hypolipidemic activity in Wistar rat assessed as reduction in plasma cholesterol level at 477 umol/kg/day administered through diet for 4 days; type: functional; conditions: 96 h; in short: as §4
Rattus norvegicus [18] = assay: Increase in liver weight in Wistar rat at 477 umol/kg/day administered through diet for 4 days; type: ADME, organism-based; conditions: in vivo, po, 96 h
Rattus norvegicus [19] = assay: Increase in cholesterol level in Wistar rat liver at 477 umol/kg/day administered through diet for 4 days; type: ADME, organism-based; conditions: in vivo, po, 96 h
Rattus norvegicus [20] = assay: Hypolipidemic activity in Wistar rat assessed as reduction in plasma triglyceride level at 477 umol/kg/day administered through diet for 4 days; type: functional; conditions: 96 h
Rattus norvegicus [21] = assay: Increase in cholesterol level in Wistar rat liver at 415 umol/kg/day administered through diet for 4 days; type: ADME, organism-based; conditions: in vivo, po, 96 h
Rattus norvegicus [22] = assay: Increase in liver weight in Wistar rat at 415 umol/kg/day administered through diet for 4 days; type: ADME, organism-based; conditions: in vivo, po, 96 h; in short: as §1
Rattus norvegicus [23] = assay: Hypolipidemic activity in Wistar rat assessed as reduction in plasma triglyceride level at 415 umol/kg/day administered through diet for 4 days; type: functional; conditions: 96 h; in short: as §2
Rattus norvegicus [24] = assay: Hypolipidemic activity in Wistar rat assessed as reduction in plasma cholesterol level at 415 umol/kg/day administered through diet for 4 days; type: functional; conditions: 96 h; in short: as §3
Rattus norvegicus [25] = assay: Increase in liver weight in Wistar rat at 1498 umol/kg/day administered through diet for 10 days; type: ADME, organism-based; conditions: in vivo, po, 240 h
Rattus norvegicus [26] = assay: Hypolipidemic activity in Wistar rat assessed as reduction in plasma triglyceride level at 179 umol/kg/day administered through diet for 10 days; type: functional; conditions: 240 h; in short: as §2
Rattus norvegicus [27] = assay: Increase in liver weight in Wistar rat at 558 umol/kg/day administered through diet for 10 days; type: ADME, organism-based; conditions: in vivo, po, 240 h; in short: as §1
Rattus norvegicus [28] = assay: Hypolipidemic activity in Wistar rat assessed as reduction in plasma cholesterol level at 1498 umol/kg/day administered through diet for 10 days; type: functional; conditions: 240 h; in short: as §3
Rattus norvegicus [29] = assay: Increase in cholesterol level in Wistar rat liver at 558 umol/kg/day administered through diet for 10 days; type: ADME, organism-based; conditions: in vivo, po, 240 h
In short: (§5)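 Male Wistar rats (170-190 g), six per group, given compound by admixture to lab chow ad libitum for 4 or 10 days, dose derived from food intake. Liver cholesterol determined by automated procedure, expressed as mg/g wet tissue, compared with an untreated control group by Student's t test.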

Rattus norvegicus [30] = assay: Hypolipidemic activity in Wistar rat assessed as reduction in plasma triglyceride level at 558 umol/kg/day administered through diet for 10 days; type: functional; conditions: 240 h; in short: as §2
Rattus norvegicus [31] = assay: Hypolipidemic activity in Wistar rat assessed as reduction in plasma cholesterol level at 558 umol/kg/day administered through diet for 10 days; type: functional; conditions: 240 h; in short: as §2
Rattus norvegicus [32] = assay: Hypolipidemic activity in Wistar rat assessed as reduction in plasma triglyceride level at 1498 umol/kg/day administered through diet for 10 days; type: functional; conditions: 240 h
In short: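 Young male Wistar rats, 170-190 g initial weight, six per group, fed drug mixed thoroughly into Purina Lab Chow ad libitum for the stated days; daily dose calculated from food consumption and body weight. Bled by cardiac puncture at end; plasma cholesterol and triglycerides by automated procedures, expressed as percent reduction versus simultaneous untreated controls; Student's t test.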

Rattus norvegicus [33] = assay: Hypolipidemic activity in Wistar rat assessed as reduction in plasma cholesterol level at 179 umol/kg/day administered through diet for 10 days; type: functional; conditions: 240 h; in short: as §3
Rattus norvegicus [34] = assay: Increase in cholesterol level in Wistar rat liver at 179 umol/kg/day administered through diet for 10 days; type: ADME, organism-based; conditions: in vivo, po, 240 h; in short: as §5
Rattus norvegicus [35] = assay: Increase in cholesterol level in Wistar rat liver at 1498 umol/kg/day administered through diet for 10 days; type: ADME, organism-based; conditions: in vivo, po, 240 h
Rattus norvegicus [36] = assay: Increase in cholesterol level in Wistar rat liver at 446 umol/kg/day administered through diet for 4 days; type: ADME, organism-based; conditions: in vivo, po, 96 h
Rattus norvegicus [37] = assay: Hypolipidemic activity in Wistar rat assessed as reduction in plasma triglyceride level at 446 umol/kg/day administered through diet for 4 days; type: functional; conditions: 96 h
Rattus norvegicus [38] = assay: Increase in liver weight in Wistar rat at 446 umol/kg/day administered through diet for 4 days; type: ADME, organism-based; conditions: in vivo, po, 96 h
Rattus norvegicus [39] = assay: Hypolipidemic activity in Wistar rat assessed as reduction in plasma cholesterol level at 446 umol/kg/day administered through diet for 4 days; type: functional; conditions: 96 h; in short: as §4
Rattus norvegicus [40] = assay: Increase in liver weight in Wistar rat at 472 umol/kg/day administered through diet for 4 days; type: ADME, organism-based; conditions: in vivo, po, 96 h
Rattus norvegicus [41] = assay: Hypolipidemic activity in Wistar rat assessed as reduction in plasma cholesterol level at 472 umol/kg/day administered through diet for 4 days; type: functional; conditions: 96 h; in short: as §4
Rattus norvegicus [42] = assay: Hypolipidemic activity in Wistar rat assessed as reduction in plasma triglyceride level at 472 umol/kg/day administered through diet for 4 days; type: functional; conditions: 96 h
Rattus norvegicus [43] = assay: Increase in cholesterol level in Wistar rat liver at 472 umol/kg/day administered through diet for 4 days; type: ADME, organism-based; conditions: in vivo, po, 96 h

For CCCCCCCCCCCCCCOc1ccc(CCC(=O)OC)cc1, the Activity (Rattus norvegicus [1]) was 15%, the Activity (Rattus norvegicus [2]) was 17% and the inhibition in vivo at 401 µmol/kg (Rattus norvegicus [3]) was 73%. The inhibition in vivo at 401 µmol/kg (Rattus norvegicus [4]) was 41%.
In the case of CCCCCCCCCCc1ccc(C(=O)O)cc1, the inhibition in vivo at 640 µmol/kg (Rattus norvegicus [5]) is reported as 63%, the Activity (Rattus norvegicus [6]) is reported as 18% and the inhibition in vivo at 640 µmol/kg (Rattus norvegicus [7]) is reported as 32%. The Activity (Rattus norvegicus [8]) was 43%.
CCCCCCCCCCCCCCOc1ccc(C=O)cc1 showed an Activity (Rattus norvegicus [9]) of 12%, an inhibition in vivo at 499 µmol/kg (Rattus norvegicus [10]) of 25% and an Activity (Rattus norvegicus [11]) of 18%. For the same compound, the inhibition in vivo at 499 µmol/kg (Rattus norvegicus [12]) was 68%.
CCCCCCCCCCCCCc1ccc(C(=O)O)cc1 showed an Activity (Rattus norvegicus [13]) of 25%, an inhibition in vivo at 571 µmol/kg (Rattus norvegicus [14]) of 54% and an Activity (Rattus norvegicus [15]) of 61%. The inhibition in vivo at 571 µmol/kg (Rattus norvegicus [16]) was 77%.
Work on CCCCCCCCCCCCCCOc1ccc(CO)cc1 yielded an inhibition in vivo at 477 µmol/kg (Rattus norvegicus [17]) of 35%, an Activity (Rattus norvegicus [18]) of 17% and an Activity (Rattus norvegicus [19]) of 33%. For the same compound, the inhibition in vivo at 477 µmol/kg (Rattus norvegicus [20]) was 41%.
For CCCCCCCCCCCCCCCc1ccc(C(=O)O)cc1, the Activity (Rattus norvegicus [21]) was 13%, the Activity (Rattus norvegicus [22]) was 4% and the inhibition in vivo at 415 µmol/kg (Rattus norvegicus [23]) was 58%. For the same compound, the inhibition in vivo at 415 µmol/kg (Rattus norvegicus [24]) was 27%.
CCCCCCCCCCCCc1ccc(C(=O)O)cc1 was tested, and the Activity (Rattus norvegicus [25]) was 38%, the inhibition in vivo at 179 µmol/kg (Rattus norvegicus [26]) was 62% and the Activity (Rattus norvegicus [27]) was 29%. It also gave an inhibition in vivo at 1498 µmol/kg (Rattus norvegicus [28]) of 55%, an Activity (Rattus norvegicus [29]) of 215% and an inhibition in vivo at 558 µmol/kg (Rattus norvegicus [30]) of 78%. For the same compound, the inhibition in vivo at 558 µmol/kg (Rattus norvegicus [31]) was 48%, the inhibition in vivo at 1498 µmol/kg (Rattus norvegicus [32]) was 74% and the inhibition in vivo at 179 µmol/kg (Rattus norvegicus [33]) was 34%. For the same compound, the Activity (Rattus norvegicus [34]) was 79% and the Activity (Rattus norvegicus [35]) was 323%.
Work on CCCCCCCCCCCCCCOc1ccc(OCC(=O)OC)cc1 yielded an Activity (Rattus norvegicus [36]) of 0%, an inhibition in vivo at 446 µmol/kg (Rattus norvegicus [37]) of 0% and an Activity (Rattus norvegicus [38]) of 4%. The inhibition in vivo at 446 µmol/kg (Rattus norvegicus [39]) was 10%.
In the case of CCCCCCCCCCCCCCOc1ccc(CC(=O)OC)cc1, the Activity (Rattus norvegicus [40]) is reported as 8%, the inhibition in vivo at 472 µmol/kg (Rattus norvegicus [41]) is reported as 0% and the inhibition in vivo at 472 µmol/kg (Rattus norvegicus [42]) is reported as 23%. For the same compound, the Activity (Rattus norvegicus [43]) was 0%.
